How the values were obtained:
[1] = test system: Rattus norvegicus; assay: Biodistribution of [125I]IBF in kidney was determined in rats 120 minutes after intraveneous injection; format: ADME, organism-based; details: in vivo, iv, 2 h
Procedure, shortened: (§1)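 Male Sprague–Dawley rats (225–300 g) with free access to food and water. Under halothane anesthesia they received [125I]IBF (8–10 μCi in 0.2 mL saline) into the femoral vein. Rats were killed by cardiac excision under halothane at the stated time. Organs were weighed and gamma-counted, and % dose/organ was taken against diluted aliquots of the injectate. Blood was assumed to be 7% of body weight and muscle 40%.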

[2] = test system: Rattus norvegicus; assay: Biodistribution of [125I]IBF in striatum was determined in rats 30 minutes after intraveneous injection; format: ADME, organism-based; details: in vivo, iv, 0.5 h
Procedure, shortened: (§2)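 Male Sprague–Dawley rats (225–300 g) with free access to food and water were anesthetized with halothane. Each received 0.2 mL saline containing 8–10 μCi [125I]IBF into the femoral vein and was killed by cardiac excision under halothane at set times. Organs were weighed and gamma-counted, and uptake was calculated against diluted aliquots of the injected dose.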

[3] = test system: Rattus norvegicus; assay: Biodistribution of [125I]IBF in kidney was determined in rats 30 minutes after intraveneous injection; format: ADME, organism-based; details: in vivo, iv, 0.5 h; procedure, shortened: as §1
[4] = test system: Rattus norvegicus; assay: Biodistribution of [125I]IBF in liver was determined in rats 2 minutes after intraveneous injection; format: ADME, organism-based; details: in vivo, iv; procedure, shortened: as §1
[5] = test system: Rattus norvegicus; assay: Biodistribution of [125I]IBF in brain was determined in rats 120 minutes after intraveneous injection; format: ADME, organism-based; details: in vivo, iv, 2 h; procedure, shortened: as §1
[6] = test system: Rattus norvegicus; assay: Biodistribution of [125I]IBF in thyroid was determined in rats 30 minutes after intraveneous injection; format: ADME, organism-based, Thyroid gland; details: in vivo, iv, 0.5 h; procedure, shortened: as §2
[7] = test system: Rattus norvegicus; assay: Biodistribution of [125I]-IBF in blood was determined in rats 60 minutes after intraveneous injection; format: ADME, organism-based; details: in vivo, iv, 1 h; procedure, shortened: as §1
[8] = test system: Rattus norvegicus; assay: Biodistribution of [125I]IBF in thyroid was determined in rats 2 minutes after intraveneous injection; format: ADME, organism-based, Thyroid gland; details: in vivo, iv; procedure, shortened: as §2
[9] = test system: Rattus norvegicus; assay: Biodistribution of [125I]IBF in spleen was determined in rats 2 minutes after intraveneous injection; format: ADME, organism-based; details: in vivo, iv; procedure, shortened: as §1
[10] = Biodistribution of [125I]IBF in blood was determined in rats 30 minutes after intraveneous injection; details: rat, in vivo, iv, 0.5 h
[11] = test system: Rattus norvegicus; assay: Biodistribution of [125I]-IBF in heart was determined in rats 120 minutes after intraveneous injection; format: ADME, organism-based; details: in vivo, iv, 2 h; procedure, shortened: as §1
[12] = test system: Rattus norvegicus; assay: Biodistribution of [125I]IBF in lung was determined in rats 120 minutes after intraveneous injection; format: ADME, organism-based; details: in vivo, iv, 2 h; procedure, shortened: as §1
[13] = test system: Rattus norvegicus; assay: Biodistribution of [125I]IBF in spleen was determined in rats 30 minutes after intraveneous injection; format: ADME, organism-based; details: in vivo, iv, 0.5 h; procedure, shortened: as §1
[14] = test system: Rattus norvegicus; assay: Biodistribution of [125I]IBF in liver was determined in rats 15 minutes after intraveneous injection; format: ADME, organism-based; details: in vivo, iv, 0.25 h; procedure, shortened: as §1
[15] = test system: Rattus norvegicus; assay: Biodistribution of [125I]IBF in spleen was determined in rats 120 minutes after intraveneous injection; format: ADME, organism-based; details: in vivo, iv, 2 h; procedure, shortened: as §1
[16] = test system: Rattus norvegicus; assay: Biodistribution of [125I]-IBF in blood was determined in rats 2 minutes after intraveneous injection; format: ADME, organism-based; details: in vivo, iv; procedure, shortened: as §1
[17] = test system: Rattus norvegicus; assay: Biodistribution of [125I]IBF in kidney was determined in rats 2 minutes after intraveneous injection; format: ADME, organism-based; details: in vivo, iv; procedure, shortened: as §1
[18] = test system: Rattus norvegicus; assay: Biodistribution of [125I]IBF in lung was determined in rats 60 minutes after intraveneous injection; format: ADME, organism-based; details: in vivo, iv, 1 h; procedure, shortened: as §1
[19] = test system: Rattus norvegicus; assay: Biodistribution of [125I]IBF in liver was determined in rats 120 minutes after intraveneous injection; format: ADME, organism-based; details: in vivo, iv, 2 h; procedure, shortened: as §1
[20] = test system: Rattus norvegicus; assay: Biodistribution of [125I]IBF in brain/blood was determined in rats 2 minutes after intraveneous injection; format: ADME, organism-based; details: in vivo, iv
[21] = test system: Rattus norvegicus; assay: Biodistribution of [125I]-IBF in heart was determined in rats 30 minutes after intraveneous injection; format: ADME, organism-based; details: in vivo, iv, 0.5 h; procedure, shortened: as §1
[22] = test system: Rattus norvegicus; assay: Biodistribution of [125I]IBF in spleen was determined in rats 60 minutes after intraveneous injection; format: ADME, organism-based; details: in vivo, iv, 1 h; procedure, shortened: as §1
[23] = test system: Rattus norvegicus; assay: Biodistribution of [125I]IBF in thyroid was determined in rats 60 minutes after intraveneous injection; format: ADME, organism-based, Thyroid gland; details: in vivo, iv, 1 h; procedure, shortened: as §2
[24] = test system: Rattus norvegicus; assay: Biodistribution of [125I]IBF in muscle was determined in rats 15 minutes after intraveneous injection; format: ADME, organism-based, Muscle tissue; details: in vivo, iv, 0.25 h; procedure, shortened: as §1
[25] = test system: Rattus norvegicus; assay: Biodistribution of [125I]IBF in skin was determined in rats 30 minutes after intraveneous injection; format: ADME, organism-based, Zone of skin; details: in vivo, iv, 0.5 h; procedure, shortened: as §1
[26] = test system: Rattus norvegicus; assay: Biodistribution of [125I]-IBF in skin was determined in rats 60 minutes after intraveneous injection; format: ADME, organism-based, Zone of skin; details: in vivo, iv, 1 h; procedure, shortened: as §1
[27] = test system: Rattus norvegicus; assay: Biodistribution of [125I]IBF in striatum was determined in rats 60 minutes after intraveneous injection; format: ADME, organism-based; details: in vivo, iv, 1 h; procedure, shortened: as §2
[28] = test system: Rattus norvegicus; assay: Biodistribution of [125I]IBF in brain/blood was determined in rats 120 minutes after intraveneous injection; format: ADME, organism-based; details: in vivo, iv, 2 h
[29] = test system: Rattus norvegicus; assay: Biodistribution of [125I]IBF in striatum was determined in rats 120 minutes after intraveneous injection; format: ADME, organism-based; details: in vivo, iv, 2 h
[30] = test system: Rattus norvegicus; assay: Biodistribution of [125I]IBF in muscle was determined in rats 60 minutes after intraveneous injection; format: ADME, organism-based, Muscle tissue; details: in vivo, iv, 1 h; procedure, shortened: as §1

CCN1CCC[C@H]1CNC(=O)c1cc(I)cc2c1OCC2 gave a Dose/organ [1] of 0.68%, a Dose/organ [2] of 0.66% and a Dose/organ [3] of 1.58%. The Dose/organ [4] was 16.32%, the Dose/organ [5] was 0.07% and the Dose/organ [6] was 0.02%. The Dose/organ [7] was 0.98%, the Dose/organ [8] was 0.06% and the Dose/organ [9] was 0.96%. The Dose/organ [10] was 1.26%, the Dose/organ [11] was 0.02% and the Dose/organ [12] was 0.12%. For the same compound, the Dose/organ [13] was 0.31%, the Dose/organ [14] was 16.16% and the Dose/organ [15] was 0.03%. For the same compound, the Dose/organ [16] was 3.5%, the Dose/organ [17] was 7.58% and the Dose/organ [18] was 0.37%. It also gave a Dose/organ [19] of 3.95%, a Dose/organ [20] of 2.64 and a Dose/organ [21] of 0.11%. For the same compound, the Dose/organ [22] was 0.09%, the Dose/organ [23] was 0.02% and the Dose/organ [24] was 14.36%. For the same compound, the Dose/organ [25] was 5.34%, the Dose/organ [26] was 2.38% and the Dose/gram [27] was 0.705 % dose/g. It also gave a Dose/organ [28] of 1.53, a Dose/gram [29] of 0.444 % dose/g and a Dose/organ [30] of 4.97%.
